# Source: ChEMBL document CHEMBL1126276, “Synthesis and antimalarial properties of 1-imino derivatives of 7-chloro-3-substituted-3,4-dihydro-1,9(2H,10H)-acridinediones and related structures” (J Med Chem, 1992)
# How the values were obtained:
# [1] = test system: Plasmodium berghei; test: Antimalarial activity was measured against mice (Mus musculus) infected with Plasmodium berghei by subcutaneous administration of 640 mg/kg dose; type: organism-based; design: dose 640 mg/kg, route subcutaneous; settings: in vivo, sc
# Summary of the method: (§1)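 […] in mice infected with a normal drug-sensitive P. berghei strain. Compound dissolved or suspended in sesame or peanut oil, given as a single subcutaneous dose 72 h postinfection.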
# [2] = test system: Plasmodium berghei; test: Antimalarial activity in Plasmodium berghei infected mice (Mus musculus) after subcutaneous 160 mg/kg dose; type: functional
# Summary of the method: (§2)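 Normal drug-sensitive P. berghei strain in mice. Compound dissolved or suspended in sesame or peanut oil, given parenterally as a single subcutaneous dose 72 h postinfection.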
# [3] = test system: Plasmodium berghei; test: Antimalarial activity in Plasmodium berghei infected mice (Mus musculus) after subcutaneous 320 mg/kg dose; type: functional; summary of the method: as §2
# [4] = test system: Plasmodium berghei; test: Antimalarial activity in Plasmodium berghei infected mice (Mus musculus) after subcutaneous 640 mg/kg dose; type: functional; summary of the method: as §2
# [5] = test system: Plasmodium berghei; test: (§3) Antimalarial activity in Plasmodium berghei infected mice (Mus musculus) after 80 mg/kg subcutaneous dose; type: functional; summary of the method: as §2
# [6] = test system: Plasmodium berghei; test: Antimalarial activity in Plasmodium berghei infected mice (Mus musculus) after 320 mg/kg subcutaneous dose; type: functional; summary of the method: as §1
# [7] = test system: Plasmodium berghei; test: (§4) Antimalarial activity in Plasmodium berghei infected mice (Mus musculus) after 40 mg/kg subcutaneous dose; type: functional; summary of the method: as §1
# [8] = test system: Plasmodium berghei; test: (§5) Antimalarial activity in Plasmodium berghei infected mice (Mus musculus) after 20 mg/kg subcutaneous dose; type: functional; summary of the method: as §2
# [9] = test system: Plasmodium berghei; test: as §4; type: functional; summary of the method: as §2; remark: listed apart in the source
# [10] = test system: Plasmodium berghei; test: as §5; type: functional; summary of the method: as §1; remark: listed apart in the source
# [11] = test system: Plasmodium berghei; test: Antimalarial activity Plasmodium berghei infected mice (Mus musculus) after 640 mg/kg subcutaneous dose; type: functional; summary of the method: as §1
# [12] = test system: Plasmodium berghei; test: as §3; type: functional; summary of the method: as §1; remark: listed apart in the source
# [13] = test system: Plasmodium berghei; test: Antimalarial activity in Plasmodium berghei infected mice (Mus musculus) after 160 mg/kg subcutaneous dose; type: functional; summary of the method: as §1
Structure (SMILES),No. of toxic deaths [1],No. of cured mice [2],No. of cured mice [3],No. of cured mice [4],No. of cured mice [5],Delta mean survival time [6],Delta mean survival time [7],No. of cured mice [8],No. of cured mice [9],Delta mean survival time [10],Delta mean survival time [11],Delta mean survival time [12],Delta mean survival time [13]
CCCCCCC/N=C1\CC(c2ccc(C(F)(F)F)cc2)Cc2c1c(=O)c1cc(Cl)ccc1n2O (stereo not drawn),1,5,3,4,5,14.7,4.3,–,–,–,–,–,–
CCN(CC)CC(C)(C)C/N=C1\CC(c2ccc(C(F)(F)F)cc2)Cc2nc3ccc(Cl)cc3c(O)c21 (stereo not drawn),–,5,4,4,4,49.6,10.3,2,2,8.6,1.3,13.6,–
O=c1c2c(n(O)c3ccc(Cl)cc13)CC(c1ccc(C(F)(F)F)cc1)C/C2=N\CCCN1CCCCC1 (stereo not drawn),4,5,5,1,3,–,10,–,3,8.5,–,12,–
OCCNCC/N=C1\CC(c2ccc(Cl)cc2Cl)Cc2nc3ccc(Cl)cc3c(O)c21 (stereo not drawn),–,5,5,5,5,–,–,5,5,–,–,–,–
CSc1ccc(C2C/C(=N\CCCN(C)C)c3c(nc4ccc(Cl)cc4c3O)C2)cc1 (stereo not drawn),1,1,3,4,1,12.8,3.4,–,–,2.8,–,4,9.8
CCN(CC)CCCCCCC/N=C1\CC(c2ccc(Cl)cc2Cl)Cc2nc3ccc(Cl)cc3c(O)c21 (stereo not drawn),–,4,4,5,5,3.7,9.7,4,4,6.7,–,–,0.7
CC1C(=O)c2c(n(O)c3ccc(Cl)cc3c2=O)CC1c1ccc(Cl)c(Cl)c1 (stereo not drawn),–,5,5,5,5,–,9.6,3,4,7.6,–,–,–
COc1ccccc1C1CC(=O)c2c(n(O)c3ccc(Cl)cc3c2=O)C1 (stereo not drawn),3,–,–,–,–,2.2,2.2,–,–,0.8,–,1.8,–
O=C1CC(c2ccc(Cl)cc2Cl)Cc2c1c(=O)c1cc(Cl)ccc1n2O (stereo not drawn),–,5,5,5,5,–,–,2,5,1.9,–,–,–
CC1C(=O)c2c(n(O)c3ccc(Cl)cc3c2=O)CC1c1ccc(Cl)cc1Cl (stereo not drawn),–,5,5,5,5,–,–,2,5,10.7,–,–,–
O=C1CC(c2ccc(C(F)(F)F)cc2)Cc2c1c(=O)c1cc(Cl)ccc1n2O (stereo not drawn) [FLOXACRINE],–,5,5,3,5,–,–,4,5,8.9,3.4,–,–
CCN(CC)CC/N=C1\CC(c2ccc(Cl)c(Cl)c2)Cc2nc3ccc(Cl)cc3c(O)c21 (stereo not drawn),–,5,3,5,4,20,8,2,4,9.3,–,8,–
CC1/C(=N\CCCN(C)C)c2c(n(O)c3ccc(Cl)cc3c2=O)CC1c1ccc(Cl)cc1Cl (stereo not drawn),–,5,4,1,4,2.8,–,1,5,11.1,1.8,16.8,–
